Assay results: ChEMBL document CHEMBL1154122, “A comprehensive study of Sansalvamide A derivatives: The structure-activity relationships of 78 derivatives in two pancreatic cancer cell lines” (2009)
Square brackets hold non-standard residues; d marks the D form. Peptide text beside a SMILES is read from it. * marks the point of attachment. NMeF = CN[C@@H](Cc1ccccc1)C(=O)O; Cha = N[C@@H](CC1CCCCC1)C(=O)O; NMeL = CN[C@@H](CC(C)C)C(=O)O; dNMeL = CN[C@H](CC(C)C)C(=O)O; dNMeV = CN[C@@H](C(=O)O)C(C)C; NMeV = CN[C@H](C(=O)O)C(C)C; Orn = NCCC[C@H](N)C(=O)O; dAbu = CC[C@@H](N)C(=O)O; Abu = CC[C@H](N)C(=O)O; Cbz = O=C(OCc1ccccc1)*; Bn = c1ccc(C*)cc1; Sar = CNCC(=O)O

Tests used:
[1] = Cytotoxicity against human PL45 cells after 56 hrs by [3H]thymidine uptake assay; format: functional
In short: (§1)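 Cells seeded at 2000–2500/well in DMEM with L-glutamine, 10% FBS and 1% penicillin-streptomycin. […] After 56 h, 3H-thymidine was added for 16 h more (72 h total), then cells were harvested and counted (CPM). Inhibition = 1 − CPM treated/DMSO; IC50 taken from curves, mean and SEM.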

BXPC-3 = assay: Cytotoxicity against human BxPC3 cells after 56 hrs by [3H]thymidine uptake assay; format: functional; in short: as §1

Row | SMILES | growth inhibition (GI) [1] [%] | growth inhibition (GI) (BXPC-3) [%]
1 | CC(C)C[C@@H]1NC(=O)[C@@H](CC(C)C)N(C)C(=O)[C@H](Cc2ccccc2)NC(=O)[C@H](CC(C)C)NC(=O)[C@@H](C(C)C)NC1=O | 26 | 38
2 | CC(C)C[C@@H]1NC(=O)[C@H](Cc2ccccc2)NC(=O)[C@@H](Cc2ccccc2)N(C)C(=O)[C@@H](C(C)C)NC(=O)[C@H](CC(C)C)NC1=O | 55 | 4
3 | CC(C)C[C@@H]1NC(=O)CN(C)C(=O)[C@H](Cc2ccccc2)NC(=O)[C@H](C(C)C)NC(=O)[C@@H](C(C)C)NC1=O (cyclo(F[Sar]L[dV]V)) | 0 | 22
4 | CC(C)[C@@H]1NC(=O)[C@H](Cc2ccccc2)NC(=O)[C@@H](CO)NC(=O)[C@H](C(C)C)NC(=O)[C@H](C(C)C)NC1=O (cyclo(FVVV[dS])) | 7 | 13
5 | CC(C)[C@@H]1NC(=O)[C@H](Cc2ccccc2)NC(=O)[C@H](C(C)C)NC(=O)[C@@H](CO)NC(=O)[C@H](C(C)C)NC1=O (cyclo(FVV[dS]V)) | 18 | 20
6 | CC(C)C[C@@H]1NC(=O)[C@H](Cc2ccccc2)NC(=O)[C@H](CC(C)C)NC(=O)[C@@H](C(C)C)NC(=O)[C@H](CCCCN)NC1=O (cyclo(FLK[dV]L)) | 23 | 24
7 | CC(C)C[C@@H]1NC(=O)[C@H](C(C)C)N(C)C(=O)[C@H](CC(C)C)NC(=O)[C@H](CC(C)C)N(C)C(=O)[C@H](Cc2ccccc2)NC1=O (cyclo(F[NMeL]L[NMeV]L)) | 0 | 0
8 | CC(C)C[C@@H]1NC(=O)[C@H](Cc2ccccc2)NC(=O)[C@H](CC(C)C)NC(=O)[C@@H](C(C)C)N(C)C(=O)[C@H](CC2CCCCC2)NC1=O (cyclo([Cha][dNMeV]LFL)) | 30 | 49
9 | CC(C)[C@H]1NC(=O)[C@H](CC2CCCCC2)NC(=O)[C@H](COCc2ccccc2)NC(=O)[C@H](Cc2ccccc2)NC(=O)[C@@H](Cc2ccccc2)N(C)C1=O | 70 | 80
10 | CC(C)C[C@@H]1NC(=O)[C@@H](C(C)C)N(C)C(=O)[C@H](CC(C)C)NC(=O)[C@@H](CC(C)C)NC(=O)[C@H](Cc2ccccc2)NC1=O | 21 | 35
11 | CC(C)C[C@@H]1NC(=O)[C@H](CC(C)C)N(C)C(=O)[C@H](Cc2ccccc2)NC(=O)[C@H](CC(C)C)N(C)C(=O)[C@H](C(C)C)NC1=O | 38 | 9
12 | CC[C@@H]1NC(=O)[C@H](CC(C)C)NC(=O)[C@H](CC(C)C)NC(=O)[C@H](Cc2ccccc2)NC(=O)[C@H](CC(C)C)NC1=O (cyclo([Abu]LFLL)) | 0 | 0
13 | CC(C)C[C@@H]1C(=O)N[C@H](CC(C)C)C(=O)N[C@H](C(C)C)C(=O)N[C@H](CC(C)C)C(=O)N[C@H](Cc2ccccc2)C(=O)N1C | 43 | 33
14 | CC(C)C[C@@H]1NC(=O)[C@H](Cc2ccccc2)NC(=O)[C@H](CC(C)C)NC(=O)[C@@H](C(C)C)NC(=O)[C@H](CCCCNC(=O)OCc2ccccc2)NC1=O (cyclo(FLK(Cbz)[dV]L)) | 0 | 29
15 | CC(C)C[C@@H]1NC(=O)[C@H](C(C)C)NC(=O)[C@H](CCCN)NC(=O)[C@H](CC(C)C)NC(=O)[C@@H](Cc2ccc(O)cc2)NC1=O (cyclo(L[Orn]VL[dY])) | 0 | 0
16 | CC(C)C[C@@H]1NC(=O)[C@H](C(C)C)NC(=O)[C@H](CC(C)C)NC(=O)[C@@H](CC(C)C)N(C)C(=O)[C@H](Cc2ccccc2)NC1=O | 49 | 43
17 | CC(C)C[C@@H]1NC(=O)[C@H](CC(C)C)NC(=O)[C@H](Cc2ccccc2)N(C)C(=O)[C@H](CC(C)C)NC(=O)[C@H](C(C)C)NC1=O (cyclo([NMeF]LLVL)) | 30 | 33
18 | CC(C)C[C@@H]1NC(=O)[C@H](CC(C)C)NC(=O)[C@@H](Cc2ccc(O)cc2)NC(=O)[C@H](CC(C)C)NC(=O)[C@H](C(C)C)NC1=O (cyclo(LLVL[dY])) | 11 | 35

Row | SMILES | growth inhibition (GI) [1] [%] | growth inhibition (GI) (BXPC-3) [%]
19 | CC(C)C[C@@H]1NC(=O)[C@@H](CC(C)C)NC(=O)[C@H](Cc2ccccc2)NC(=O)[C@H](CC(C)C)NC(=O)[C@@H](C(C)C)NC1=O | 32 | 30
20 | CC(C)C[C@@H]1NC(=O)[C@H](C(C)C)NC(=O)[C@H](CC(C)C)NC(=O)[C@H](CC(C)C)N(C)C(=O)[C@H](Cc2ccccc2)NC1=O | 44 | 47
21 | CC(C)C[C@@H]1NC(=O)[C@H](CC(C)C)NC(=O)[C@@H](Cc2ccccc2)NC(=O)[C@H](CC(C)C)NC(=O)[C@@H](C(C)C)NC1=O | 41 | 7
22 | CC(C)C[C@@H]1NC(=O)[C@H](Cc2ccccc2)NC(=O)[C@H](CC(C)C)NC(=O)[C@H](C(C)C)N(C)C(=O)[C@H](CC(C)C)NC1=O | 20 | 28
23 | CC(C)C[C@@H]1NC(=O)[C@H](C(C)C)NC(=O)[C@H](CC(C)C)N(C)C(=O)[C@@H](CC(C)C)NC(=O)[C@@H](Cc2ccccc2)NC1=O (cyclo([dL][NMeL]VL[dF])) | 59 | 58
24 | CC(C)C[C@@H]1NC(=O)[C@H](C(C)C)N(C)C(=O)[C@@H](CC(C)C)NC(=O)[C@@H](Cc2ccccc2)NC(=O)[C@@H](Cc2ccccc2)NC1=O | 15 | 6
25 | CC(C)C[C@@H]1NC(=O)[C@H](CC(C)C)N(C)C(=O)[C@H](Cc2ccccc2)NC(=O)[C@H](CC(C)C)N(C)C(=O)[C@H](C(C)C)N(C)C1=O (cyclo(F[NMeL]L[NMeV][NMeL])) | 0 | 0
26 | CC(C)C[C@@H]1NC(=O)[C@H](COCc2ccccc2)NC(=O)[C@@H](Cc2ccccc2)NC(=O)[C@@H](CC(C)C)NC(=O)[C@@H](C(C)C)NC1=O | 30 | 43
27 | CC(C)C[C@@H]1NC(=O)[C@H](Cc2ccccc2)NC(=O)[C@H](CC(C)C)NC(=O)[C@H](C(C)C)NC(=O)[C@H](CCCCNC(=O)OCc2ccccc2)NC1=O (cyclo(FLK(Cbz)VL)) | 0 | 8
28 | CC(C)C[C@@H]1NC(=O)[C@H](Cc2ccccc2)NC(=O)[C@@H](CC(C)C)N(C)C(=O)[C@H](C(C)C)NC(=O)[C@H](CC(C)C)NC1=O (cyclo(FLLV[dNMeL])) | 5 | 2
29 | CC(C)C[C@@H]1NC(=O)[C@H](C)NC(=O)[C@H](CC(C)C)NC(=O)[C@H](CC(C)C)NC(=O)[C@H](Cc2ccccc2)NC1=O (cyclo(ALFLL)) | 18 | 20
30 | CC(C)C[C@@H]1NC(=O)[C@H](Cc2ccccc2)NC(=O)[C@@H](CO)NC(=O)[C@H](C(C)C)NC(=O)[C@H](CC(C)C)NC1=O (cyclo(FLLV[dS])) | 32 | 25
31 | CC(C)C[C@@H]1NC(=O)[C@H](Cc2ccccc2)NC(=O)[C@H](CC(C)C)NC(=O)[C@H](C(C)C)NC(=O)[C@H](CCCCN)NC1=O (cyclo(FLKVL)) | 0 | 8
32 | CC(C)C[C@@H]1NC(=O)[C@H](CC(C)C)NC(=O)[C@@H](Cc2ccccc2)NC(=O)[C@H](CC(C)C)NC(=O)[C@H](C(C)C)NC1=O | 22 | 55
33 | CC(C)[C@@H]1NC(=O)[C@H](Cc2ccccc2)NC(=O)[C@H](C(C)C)NC(=O)[C@@H](COCc2ccccc2)NC(=O)[C@H](C(C)C)NC1=O (cyclo(FVV[dS](Bn)V)) | 0 | 15
34 | CC[C@H]1NC(=O)[C@H](CC(C)C)NC(=O)[C@H](CC(C)C)NC(=O)[C@H](Cc2ccccc2)NC(=O)[C@H](CC(C)C)NC1=O (cyclo(FLL[dAbu]L)) | 12 | 17
35 | CC(C)C[C@@H]1NC(=O)[C@H](Cc2ccccc2)NC(=O)[C@@H](Cc2ccccc2)N(C)C(=O)[C@H](C(C)C)NC(=O)[C@H](CC(C)C)NC1=O | 51 | 35
